Screening data (PubChem)
M5 ag: agonists of human muscarinic M5 receptor (CHRM5); P08912; CHO-K1 hM5 cells, Fluo-8 calcium fluorescence; 0% DMSO wells, 100% maximal acetylcholine response; activation, % at 3 µM; 0.19% of 360,000 active;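 active = activation above the run's mean over test compounds plus 3 SD, cut at about 23% in these data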;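 note: signal is peak over basal fluorescence ratio across the kinetic read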
M4 antag: blocks acetylcholine activation of human M4 receptor | P08173 | CHO-hM4 cells, ACh EC80, Fluo-8 calcium fluorescence | inhibition, % at 3 µM | 0.73% of 360,000 active;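 active = inhibition above its plate's cutoff, the mean inhibition of sample wells plus 3 SD, cut at about 27% in these data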;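 note: 0% = acetylcholine EC80 with DMSO and 100% = DMSO without agonist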
Target sequence (P08173 whole entry, looked up): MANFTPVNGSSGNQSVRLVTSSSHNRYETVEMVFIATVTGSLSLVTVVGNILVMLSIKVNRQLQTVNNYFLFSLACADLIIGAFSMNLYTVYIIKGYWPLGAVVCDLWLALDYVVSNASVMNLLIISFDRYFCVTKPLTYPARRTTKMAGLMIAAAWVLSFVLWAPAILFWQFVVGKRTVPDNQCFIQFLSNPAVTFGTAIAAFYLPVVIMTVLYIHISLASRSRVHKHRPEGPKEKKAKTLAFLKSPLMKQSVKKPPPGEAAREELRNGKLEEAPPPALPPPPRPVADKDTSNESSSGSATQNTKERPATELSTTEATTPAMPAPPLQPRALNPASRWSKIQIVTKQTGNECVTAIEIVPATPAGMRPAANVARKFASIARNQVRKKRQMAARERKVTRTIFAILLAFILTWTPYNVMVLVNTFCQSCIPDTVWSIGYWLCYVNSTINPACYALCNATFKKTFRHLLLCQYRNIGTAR
CHRM5 antagonist: antagonists of human muscarinic M5 receptor (CHRM5). P08912. CHO-hM5 cells, Fluo-8 calcium fluorescence, ACh EC80. inhibition, % at 3 µM. 0.59% of 360,000 active. AID 624040;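 active = inhibition above a per-plate cutoff, the mean of that plate's test compounds plus 3 SD, cut at about 27% in these data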;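 note: 0% = acetylcholine EC80 with DMSO and 100% = DMSO without agonist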
CHRM4 agonist: agonists of human muscarinic M4 receptor (CHRM4) | P08173 | CHO-K1 hM4/Gqi5, Fluo-8 calcium fluorescence; vehicle 0%, full acetylcholine response 100% | activation, % at 3 µM | 0.14% of 360,000 active | AID 624127;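 active = activation above the run mean over all test wells plus 3 SD, cut at about 32% in these data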;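 note: peak over basal fluorescence ratio per well then scaled between controls; 0% = DMSO wells and 100% = acetylcholine at EC100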
CHRM5 PAM: positive allosteric modulators of human muscarinic M5 receptor; P08912; CHO-K1 hM5, Fluo-8 calcium, ACh EC20 PAM; 0% = ACh EC20, 100% = ACh EC100; activation, % at 3 µM; 0.3% of 360,000 active; AID 624038;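 active = activation above the run cutoff, the mean activation of all test compounds plus 3 SD, cut at about 18% in these data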
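Assay system – human M5 receptor in CHO-K1 cells · Read-out – % activation, ACh-normalized · Technique – Fluo-8 calcium fluorescence · Dosing – single-point, 3 µM nominal · Incubation – Fluo-8 loading 80 min at 37 °C plus 30 min room temperature · Repeats – singlicate, one well per test compound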
M4 PAM: potentiates acetylcholine response at human M4 receptor. P08173. activation, % at 3 µM. CHO-K1 hM4/Gqi5, Fluo-8 calcium fluorescence, ACh EC20; 0% = ACh EC20, 100% = maximal ACh. 0.4% of 360,000 active;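 active = activation above its plate's cutoff, the mean activation of sample wells plus 3 SD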
* = called active by the depositor. Most compounds without a hit are left out; they make up all but 1.9% or so of the library.

Screening CCOC(=O)/C(=C/C=C1\Sc2cc(OCC)c(OCC)cc2N1CC)C(C)=O returned M5 ag 147*, M4 antag 12, CHRM5 antagonist 36*, CHRM4 agonist 18, CHRM5 PAM -23 and M4 PAM -9.
Screening COC(=O)c1ccccc1S(=O)(=O)N1CCC(C(=O)NCC2CCCO2)CC1 (stereo not drawn) returned M5 ag 2, M4 antag 3, CHRM5 antagonist 3, CHRM4 agonist 1, CHRM5 PAM 8 and M4 PAM -2.
Screening O=C(Nc1c(Cl)cccc1Cl)Oc1cccc2cccnc12 returned M5 ag -3, M4 antag -4, CHRM5 antagonist -4, CHRM4 agonist 2, CHRM5 PAM 1 and M4 PAM 3.
Screening CC(C)Sc1cc(N2CCOCC2)nc(-c2ccccc2)n1 returned M5 ag 3, M4 antag -12, CHRM5 antagonist -5, CHRM4 agonist -1, CHRM5 PAM 5 and M4 PAM 32*.
O=C(COc1cc(F)ccc1[N+](=O)[O-])Nc1ccc(N2CCCCC2)cc1 was read as M5 ag -3, M4 antag -3, CHRM5 antagonist -1, CHRM4 agonist 1, CHRM5 PAM 2 and M4 PAM -1.
CCCNS(=O)(=O)c1ccc(CCC(=O)Nc2cc(Cl)ccc2Oc2ccccc2)cc1 was read as M5 ag 0, M4 antag 43*, CHRM5 antagonist 29*, CHRM4 agonist 9, CHRM5 PAM -19 and M4 PAM -20.
Screening CC(C)C/C=C1\CCc2c([nH]c3ccccc23)C1=O returned M5 ag 1, M4 antag -13, CHRM5 antagonist 8, CHRM4 agonist 1, CHRM5 PAM 10 and M4 PAM 21*.
C=CCc1c(C)nc(-c2ccccc2)nc1N/N=C(\C)c1ccccc1 was read as M5 ag -4, M4 antag 35*, CHRM5 antagonist 9, CHRM4 agonist -1, CHRM5 PAM -6 and M4 PAM -9.
`Cc1ccc(NC(=O)C2(C)Cc3ccccc3C(=O)O2)cc1` (stereo not drawn) gave M5 ag 3, M4 antag -5, CHRM5 antagonist -10, CHRM4 agonist 2, CHRM5 PAM 16 and M4 PAM 25*.
For COCC1CCCN(Cc2nc(C(c3ccccc3)c3ccccc3)no2)C1 (stereo not drawn) the results were M5 ag -9, M4 antag -11, CHRM5 antagonist 1, CHRM4 agonist -1, CHRM5 PAM 1 and M4 PAM -4.
O=C(c1ccccc1)N(Cc1ccccc1)Cc1ccccc1 was read as M5 ag -1, M4 antag 10, CHRM5 antagonist -1, CHRM4 agonist 0, CHRM5 PAM 0 and M4 PAM -3.
For C[N+](C)(C)C/C=C1/COCO1 the results were M5 ag 100*, M4 antag 9, CHRM5 antagonist 92*, CHRM4 agonist 42*, CHRM5 PAM -16 and M4 PAM -3.
For COCc1cccc(-c2csc(C(C)(O)c3ccccc3)n2)c1 (stereo not drawn) the results were M5 ag 0, M4 antag 9, CHRM5 antagonist 19, CHRM4 agonist 3, CHRM5 PAM -11 and M4 PAM -8.
For CCCc1cc(C(=O)NNC(=S)NCc2ccccc2)cs1 the results were M5 ag -2, M4 antag -7, CHRM5 antagonist 4, CHRM4 agonist 2, CHRM5 PAM -3 and M4 PAM 8.
`CN1CCN(C(=O)c2c(O)c3cccc4c3n(c2=O)CCC4)CC1` gave M5 ag 1, M4 antag 5, CHRM5 antagonist -4, CHRM4 agonist 0, CHRM5 PAM 4 and M4 PAM 7.
CN1CCN(C(CNS(=O)(=O)c2ccc(Br)cc2)c2ccc3c(c2)OCO3)CC1 (stereo not drawn) was read as M5 ag -10, M4 antag -5, CHRM5 antagonist 27*, CHRM4 agonist 6, CHRM5 PAM -34 and M4 PAM 0.
`Cc1cc(C)n(C(=O)c2c([N+](=O)[O-])c(C)nn2C)n1` gave M5 ag -1, M4 antag 9, CHRM5 antagonist 12, CHRM4 agonist -1, CHRM5 PAM -3 and M4 PAM -8.
`CN(Cc1ccc(F)cc1)C(=O)c1cc(S(=O)(=O)N2CCCCC2)ccc1N1CCOCC1` gave M5 ag 0, M4 antag -5, CHRM5 antagonist -2, CHRM4 agonist -1, CHRM5 PAM 3 and M4 PAM -3.
`O=C(c1cccs1)n1cc(C(=S)N2CCOCC2)c2ccccc21` gave M5 ag -3, M4 antag 7, CHRM5 antagonist 3, CHRM4 agonist 1, CHRM5 PAM -3 and M4 PAM -5.
COc1ccc(/C=N/OCC(=O)Nc2ccc3c(c2)OCO3)c(OC)c1 was read as M5 ag 3, M4 antag 38*, CHRM5 antagonist 5, CHRM4 agonist 5, CHRM5 PAM 0 and M4 PAM -11.
For CCN(CC)S(=O)(=O)c1cccc(NC(=O)Nc2cccc(C(F)(F)F)c2)c1 the results were M5 ag 9, M4 antag 11, CHRM5 antagonist 34*, CHRM4 agonist 15, CHRM5 PAM -16 and M4 PAM -15.
Fc1ccc(C2=CC(c3ccc(Br)o3)n3ncnc3N2)cc1 (stereo not drawn) was read as M5 ag 3, M4 antag 2, CHRM5 antagonist 0, CHRM4 agonist 3, CHRM5 PAM -6 and M4 PAM -7.
`CCOc1ccc(NS(=O)(=O)c2ccc(NC(=S)NC(C)=O)cc2)cc1` gave M5 ag 25*, M4 antag 7, CHRM5 antagonist 3, CHRM4 agonist 26, CHRM5 PAM -7 and M4 PAM -6.
`Cc1ccc(S(=O)(=O)NNC(=O)C2CCN(Cc3ccccc3)CC2)cc1` gave M5 ag -5, M4 antag 41*, CHRM5 antagonist 53*, CHRM4 agonist 1, CHRM5 PAM -18 and M4 PAM -30.
